In ChEMBL document CHEMBL1134541, “Potent and selective carboxylic acid-based inhibitors of matrix metalloproteinases” (J Med Chem, 2001):
In brackets after ≈: the same amount, converted by molar mass.

Key:
[1] = biological target: 72 kDa type IV collagenase (Homo sapiens, UniProt P08253); experiment: In vitro inhibitory activity against matrix metalloprotease-2
[2] = biological target: Matrix metalloproteinase-9 (Homo sapiens, UniProt P14780); experiment: In vitro inhibition of human matrix metalloprotease-9
In short: (§1)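 Inhibition of each enzyme (MMP-1 collagenase-1, MMP-2 gelatinase A, MMP-3 stromelysin, MMP-7 matrilysin, MMP-8 collagenase-2, MMP-9 gelatinase B) was measured at pH 7.4 and reported as binding values. Compounds were tested as racemic mixtures. Standard deviations were under 30% of the mean values.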

Neutrophil collagenase = Neutrophil collagenase (Homo sapiens, UniProt P22894); experiment: Inhibitory activity against matrix metalloprotease-8
Matrilysin = biological target: T1, Matrilysin (Homo sapiens, UniProt P09237); experiment: Inhibitory activity against matrix metalloprotease-7; in short: as §1
T1 sequence (P09237 whole entry): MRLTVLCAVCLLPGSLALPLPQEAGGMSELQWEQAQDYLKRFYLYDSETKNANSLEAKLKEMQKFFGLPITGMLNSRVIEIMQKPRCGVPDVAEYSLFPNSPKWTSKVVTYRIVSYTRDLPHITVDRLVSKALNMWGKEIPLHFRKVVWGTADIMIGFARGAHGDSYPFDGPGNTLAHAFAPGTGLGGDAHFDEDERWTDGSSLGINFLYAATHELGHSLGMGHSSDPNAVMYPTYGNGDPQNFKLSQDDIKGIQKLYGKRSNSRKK

Stromelysin-1 [3] = biological target: T2, Stromelysin-1 (Homo sapiens, UniProt P08254); experiment: (§2) In vitro inhibitory activity against matrix metalloprotease-3
Interstitial collagenase [4] = biological target: T3, Interstitial collagenase (Homo sapiens, UniProt P03956); experiment: (§3) In vitro inhibitory activity against matrix metalloprotease-1
T3 sequence (P03956 whole entry): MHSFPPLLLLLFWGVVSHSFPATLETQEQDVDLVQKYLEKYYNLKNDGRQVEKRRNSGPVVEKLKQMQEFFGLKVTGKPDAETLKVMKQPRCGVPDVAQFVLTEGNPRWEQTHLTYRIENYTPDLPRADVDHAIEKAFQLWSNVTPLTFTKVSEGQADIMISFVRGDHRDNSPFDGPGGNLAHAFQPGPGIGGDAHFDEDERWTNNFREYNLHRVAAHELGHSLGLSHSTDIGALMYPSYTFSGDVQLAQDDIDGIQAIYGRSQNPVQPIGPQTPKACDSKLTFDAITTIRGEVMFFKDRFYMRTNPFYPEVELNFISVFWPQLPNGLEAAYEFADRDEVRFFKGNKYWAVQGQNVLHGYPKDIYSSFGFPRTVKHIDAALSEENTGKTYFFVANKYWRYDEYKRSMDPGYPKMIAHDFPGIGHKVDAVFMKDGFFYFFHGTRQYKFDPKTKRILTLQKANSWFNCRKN

Collagenase 3 = Collagenase 3 (Homo sapiens, UniProt P45452); experiment: In vitro inhibitory activity against matrix metalloprotease-13
Interstitial collagenase [5] = biological target: T3, Interstitial collagenase; experiment: as §3; in short: as §1; remark: listed apart in the source
Stromelysin-1 [6] = biological target: T2, Stromelysin-1; experiment: as §2; in short: as §1; remark: listed apart in the source

Chain of Matrix metalloproteinase-9 (P14780 whole entry): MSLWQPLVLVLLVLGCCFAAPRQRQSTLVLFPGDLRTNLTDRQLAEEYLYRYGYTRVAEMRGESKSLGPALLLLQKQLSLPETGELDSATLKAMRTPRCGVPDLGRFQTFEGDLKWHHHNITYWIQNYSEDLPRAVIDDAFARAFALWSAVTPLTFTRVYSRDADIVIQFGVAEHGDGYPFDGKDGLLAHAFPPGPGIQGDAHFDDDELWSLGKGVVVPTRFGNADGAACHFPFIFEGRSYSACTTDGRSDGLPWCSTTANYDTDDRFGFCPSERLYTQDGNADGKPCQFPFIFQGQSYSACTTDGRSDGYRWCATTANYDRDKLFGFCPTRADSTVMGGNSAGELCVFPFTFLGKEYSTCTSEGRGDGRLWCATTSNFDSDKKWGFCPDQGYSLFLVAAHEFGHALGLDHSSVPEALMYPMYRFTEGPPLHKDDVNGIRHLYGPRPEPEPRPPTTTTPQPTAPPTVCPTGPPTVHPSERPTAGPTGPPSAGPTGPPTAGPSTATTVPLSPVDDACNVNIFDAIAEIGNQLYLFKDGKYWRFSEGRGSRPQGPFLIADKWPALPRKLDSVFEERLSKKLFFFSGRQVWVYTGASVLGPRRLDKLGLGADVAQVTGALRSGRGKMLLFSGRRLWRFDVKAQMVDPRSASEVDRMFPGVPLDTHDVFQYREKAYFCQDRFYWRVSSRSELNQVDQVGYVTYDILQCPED
T2 sequence (P08254 whole entry): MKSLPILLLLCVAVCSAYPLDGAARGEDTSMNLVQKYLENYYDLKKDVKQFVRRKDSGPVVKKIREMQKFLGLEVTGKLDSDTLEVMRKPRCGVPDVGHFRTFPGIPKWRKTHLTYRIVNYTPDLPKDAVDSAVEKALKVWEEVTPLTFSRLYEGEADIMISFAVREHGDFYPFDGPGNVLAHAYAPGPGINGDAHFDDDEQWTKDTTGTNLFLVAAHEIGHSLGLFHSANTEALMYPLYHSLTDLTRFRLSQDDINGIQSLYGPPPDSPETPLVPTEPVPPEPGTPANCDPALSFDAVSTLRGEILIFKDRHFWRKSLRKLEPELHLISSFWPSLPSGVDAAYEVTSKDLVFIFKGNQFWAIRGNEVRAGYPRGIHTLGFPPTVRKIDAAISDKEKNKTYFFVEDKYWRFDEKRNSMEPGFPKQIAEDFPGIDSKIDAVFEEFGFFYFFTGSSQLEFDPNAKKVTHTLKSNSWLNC
Chain of 72 kDa type IV collagenase (P08253 whole entry): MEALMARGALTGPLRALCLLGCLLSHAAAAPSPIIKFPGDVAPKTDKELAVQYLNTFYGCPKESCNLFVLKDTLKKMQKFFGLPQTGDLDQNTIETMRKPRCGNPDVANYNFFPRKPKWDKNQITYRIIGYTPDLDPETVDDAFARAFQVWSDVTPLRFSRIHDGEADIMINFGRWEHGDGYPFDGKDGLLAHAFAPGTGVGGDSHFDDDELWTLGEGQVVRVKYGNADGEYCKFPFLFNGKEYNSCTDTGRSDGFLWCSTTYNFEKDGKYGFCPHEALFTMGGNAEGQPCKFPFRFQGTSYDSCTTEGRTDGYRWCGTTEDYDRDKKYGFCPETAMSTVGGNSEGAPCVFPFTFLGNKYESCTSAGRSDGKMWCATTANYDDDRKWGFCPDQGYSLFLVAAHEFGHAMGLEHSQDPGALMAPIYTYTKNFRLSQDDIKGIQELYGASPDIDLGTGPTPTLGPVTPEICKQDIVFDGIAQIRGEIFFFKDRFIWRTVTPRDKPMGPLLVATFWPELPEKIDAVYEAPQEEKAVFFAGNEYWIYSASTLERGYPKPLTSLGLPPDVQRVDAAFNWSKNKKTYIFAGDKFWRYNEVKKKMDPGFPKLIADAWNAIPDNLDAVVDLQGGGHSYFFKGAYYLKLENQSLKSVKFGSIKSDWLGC
Chain of Neutrophil collagenase (P22894 whole entry): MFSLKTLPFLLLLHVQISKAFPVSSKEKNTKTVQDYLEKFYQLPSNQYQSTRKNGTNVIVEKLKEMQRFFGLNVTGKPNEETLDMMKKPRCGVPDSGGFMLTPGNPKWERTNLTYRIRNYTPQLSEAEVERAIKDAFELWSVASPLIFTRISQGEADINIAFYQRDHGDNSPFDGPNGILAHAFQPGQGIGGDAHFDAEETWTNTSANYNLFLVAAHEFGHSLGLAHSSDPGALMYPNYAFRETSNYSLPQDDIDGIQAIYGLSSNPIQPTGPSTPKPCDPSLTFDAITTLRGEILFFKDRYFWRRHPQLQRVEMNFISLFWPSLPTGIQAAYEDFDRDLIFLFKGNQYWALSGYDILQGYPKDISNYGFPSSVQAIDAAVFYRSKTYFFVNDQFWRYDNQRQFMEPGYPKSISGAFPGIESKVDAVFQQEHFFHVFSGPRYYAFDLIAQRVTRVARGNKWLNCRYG

SMILES	IC50 [1]	IC50 [2]	IC50 (Matrilysin)	IC50 (Interstitial collagenase [4])	IC50 (Interstitial collagenase [5])	IC50 (Stromelysin-1 [6])	IC50 (Neutrophil collagenase)	IC50 (Stromelysin-1 [3])	IC50 (Collagenase 3)	solubility (physchem)
COc1ccc(-c2ccc(S(=O)(=O)N[C@@H](C(=O)O)C3CCN(C(=O)OC(C)(C)C)CC3)cc2)cc1	–	0.0066 µM	3.66 µM	1.37 µM	–	–	–	0.0337 µM	–	–
COCCOC(=O)N1CCC(C(NS(=O)(=O)c2ccc(-c3ccc(SC)cc3)cc2)C(=O)O)CC1 (centres undefined)	0.0004 µM	0.0073 µM	1.02 µM	1.08 µM	–	–	0.0018 µM	0.0406 µM	0.001 µM	3.5 mg/mL (≈ 6.7 mM)
COCCOC(=O)N1CCC(C(C(=O)O)N(C)S(=O)(=O)c2ccc(-c3ccc(OC)cc3)cc2)CC1 (centres undefined)	0.0009 µM	0.0139 µM	3.95 µM	1.85 µM	–	–	–	0.0696 µM	–	–
COCCOC(=O)N1CCC(C(NS(=O)(=O)c2ccc(-c3ccccc3)cc2)C(=O)O)CC1 (centres undefined)	0.0242 µM	0.415 µM	> 10 µM	6.05 µM	–	–	0.0448 µM	0.418 µM	0.0553 µM	–
COCCOC(=O)N1CCC(C(C(=O)O)N(CCOC)S(=O)(=O)c2ccc(-c3ccc(OC)cc3)cc2)CC1 (centres undefined)	0.0006 µM	0.0091 µM	2.65 µM	1.22 µM	–	–	0.0024 µM	0.0455 µM	0.001 µM	11.1 mg/mL (≈ 19.6 mM)
COCCOC(=O)N1CCC(C(NS(=O)(=O)c2ccc(Oc3ccccc3)cc2)C(=O)O)CC1 (centres undefined)	0.0581 µM	0.597 µM	> 10 µM	> 10 µM	–	–	0.0258 µM	0.399 µM	0.14 µM	–
COc1ccc(-c2ccc(S(=O)(=O)NC(C(=O)O)C3CCN(C(=O)N4CCOCC4)CC3)cc2)cc1 (centres undefined)	0.0011 µM	0.0508 µM	8.57 µM	1.76 µM	–	–	–	0.221 µM	–	–
COc1ccc(-c2ccc(S(=O)(=O)NC(C(=O)O)C3CCN(C(=O)OC(C)C)CC3)cc2)cc1 (centres undefined)	< 0.0004 µM	0.0117 µM	1.74 µM	1.4 µM	–	–	0.0015 µM	0.0418 µM	0.001 µM	0.13 mg/mL (≈ 0.265 mM)
O=C(CC(CSc1ccccc1)C(=O)O)c1ccc(-c2ccc(Cl)cc2)cc1 (centres undefined)	0.0913 µM	3.11 µM	> 10 µM	> 10 µM	–	–	0.303 µM	–	1.57 µM	–
CCCCOc1ccc(S(=O)(=O)NC(C(=O)O)C2CCN(C(=O)OCCOC)CC2)cc1 (centres undefined)	0.549 µM	2.99 µM	> 10 µM	> 10 µM	–	–	0.294 µM	0.678 µM	0.791 µM	–
COCCOC(=O)N1CCC(C(C(=O)O)N(Cc2ccccn2)S(=O)(=O)c2ccc(-c3ccc(OC)cc3)cc2)CC1 (centres undefined)	0.001 µM	0.0187 µM	3.64 µM	3.31 µM	–	–	0.0032 µM	0.0861 µM	0.003 µM	–
COCCOC(=O)N1CCC(C(NS(=O)(=O)c2ccc(-c3ccc(OC)cc3)cc2)C(=O)O)CC1 (stereo in doubt; 13g)	0.0008 µM	0.055 µM	4.11 µM	–	–	–	0.0034 µM	0.133 µM	0.0035 µM	8.07 mg/mL (≈ 15.9 mM)
COCCOC(=O)N1CCC(C(NS(=O)(=O)c2ccc(-c3ccc(OC)cc3)cc2)C(=O)O)CC1 (stereo in doubt; 14i)	–	< 0.0004 µM	–	–	–	–	0.0005 µM	0.0138 µM	0.0004 µM	–

More lines, main results first:

IC50 [1]	IC50 [2]	IC50 (Matrilysin)	IC50 (Interstitial collagenase [4])	IC50 (Interstitial collagenase [5])	IC50 (Stromelysin-1 [6])	SMILES	IC50 (Neutrophil collagenase)	IC50 (Stromelysin-1 [3])	IC50 (Collagenase 3)	solubility (physchem)
0.0125 µM	0.553 µM	> 10 µM	–	–	–	COc1ccc(-c2ccc(S(=O)(=O)NC(CC#Cc3ccccc3)C(=O)O)cc2)cc1 (centres undefined)	0.0094 µM	–	–	–
0.0028 µM	0.177 µM	5.65 µM	5.21 µM	–	–	COC(=O)N1CCC(C(NS(=O)(=O)c2ccc(-c3ccc(OC)cc3)cc2)C(=O)O)CC1 (centres undefined)	–	0.657 µM	–	–
–	0.0715 µM	8.51 µM	3.49 µM	–	–	COc1ccc(-c2ccc(S(=O)(=O)N[C@H](C(=O)O)C3CCN(C(=O)OC(C)(C)C)CC3)cc2)cc1	–	0.345 µM	–	–
0.0066 µM	0.747 µM	> 10 µM	–	8.71 µM	–	COc1ccc(-c2ccc(S(=O)(=O)N[C@H](C(=O)O)C(C)C)cc2)cc1	0.0106 µM	1.89 µM	0.0242 µM	–
0.0032 µM	0.137 µM	4.37 µM	4.9 µM	–	–	COc1ccc(-c2ccc(S(=O)(=O)NC(C(=O)O)C3CCN(C(=O)CC(C)C)CC3)cc2)cc1 (centres undefined)	–	0.739 µM	–	–
0.053 µM	1.76 µM	4.24 µM	3.89 µM	–	4.84 µM	COc1ccc(-c2ccc(S(=O)(=O)NC(C(=O)O)C3CCNCC3)cc2)cc1 (centres undefined)	0.0302 µM	–	0.264 µM	–
–	0.0054 µM	2.59 µM	1.42 µM	–	–	COc1ccc(-c2ccc(S(=O)(=O)NC(C(=O)O)C3CCN(C(=O)OC(C)(C)C)CC3)cc2)cc1 (centres undefined)	–	0.0564 µM	–	–
0.001 µM	0.0949 µM	9.87 µM	2.76 µM	–	–	CCOC(=O)N1CCC(C(NS(=O)(=O)c2ccc(-c3ccc(OC)cc3)cc2)C(=O)O)CC1 (centres undefined)	–	0.162 µM	–	–
